In brackets after ≈: the same amount, converted by molar mass.
Columns and labels:
Trypanosoma cruzi = experiment: WHO-TDR: Chagas disease; format: functional, organism-based, Homo sapiens; conditions: MRC5
How it was run: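 Whole-organism screen of a 10,000-compound diverse library from Life Chemicals, filtered for drug-likeness and reactive groups, against intracellular amastigotes of Trypanosoma cruzi Tulahuen CL2 beta-galactosidase strain grown in MRC-5SV2 human lung fibroblast host cells. The assay followed previously published standard procedures, with a reference drug as positive control. Antiparasitic potency is reported as IC50.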

Plasmodium falciparum K1 = experiment: WHO-TDR: Malaria; format: functional, organism-based, Homo sapiens; conditions: Erythrocyte
How it was run: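 Whole-organism screen of a 10,000-compound diverse library from Life Chemicals, filtered for drug-likeness and reactive groups, against intra-erythrocytic Plasmodium falciparum K1 strain in human red blood cells. The assay followed previously published standard procedures, with a reference drug as positive control. Antiplasmodial potency is reported as IC50.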

[1] = test system: Trypanosoma brucei brucei; experiment: WHO-TDR: Human African Trypanosomiasis (HAT); format: functional, organism-based; conditions: Squib-427
How it was run: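 Whole-organism screen of a 10,000-compound diverse library from Life Chemicals, filtered for drug-likeness and reactive groups, against bloodstream forms of Trypanosoma brucei Squib 427 strain. The assay followed previously published standard procedures, with reference drugs as positive controls. Antiparasitic potency is reported as IC50.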

[2] = WHO-TDR: Cytotoxicity; format: toxicity, cell-based; conditions: human, MRC5 cells
Onchocerca ochengi [3] = experiment: (§1) WHO-TDR: Onchocerciasis; format: functional; design: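 at 12.5 µM on microfilariae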
How it was run: (§2)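 Onchocerca ochengi or Onchocerca lienalis, animal pathogens used as surrogates for the human parasite, were screened as whole microfilariae against a 10,000-compound diverse library from Life Chemicals. The reported measures of activity are percent inhibition and IC50.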

Onchocerca ochengi [4] = experiment: as §1; format: functional; design: concentration or dose not given beside the values; how it was run: as §2; remark: listed apart in the source
Leishmania infantum = experiment: WHO-TDR: Leishmaniasis; format: functional, organism-based, Mus musculus; conditions: Macrophage
How it was run: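 Whole-organism screen of a 10,000-compound diverse library from Life Chemicals, filtered for drug-likeness and reactive groups, against intracellular amastigotes of Leishmania infantum MHOM/MA(BE)/67 in murine peritoneal macrophage host cells. The assay followed previously published standard procedures, with a reference drug as positive control. Antiparasitic potency is reported as IC50.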

Schistosoma mansoni = experiment: WHO-TDR: Schistosomiasis; format: functional; design: concentration or dose not given beside the values
How it was run: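 Larval and/or adult Schistosoma mansoni (Puerto Rican strain) were tested whole against 10,000 diverse compounds from Life Chemicals. The procedure was a previously published standard one, using a reference drug as positive control. Results are expressed as percent inhibition and IC50.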

| SMILES | IC50 (Trypanosoma cruzi) [µg/mL] | IC50 (Plasmodium falciparum K1) [µg/mL] | IC50 [1] [µg/mL] | IC50 [2] [µg/mL] | % Inhibition (Onchocerca ochengi [3]) [%] | % Inhibition (Onchocerca ochengi [4]) [%] | IC50 (Leishmania infantum) [µg/mL] | % Inhibition (Schistosoma mansoni) [%] |
| --- | --- | --- | --- | --- | --- | --- | --- | --- |
| NC(=O)c1cc(-c2ccccc2)sc1NC(=O)C1COc2ccccc2O1 (centres undefined) | 3.4 (≈ 8.93 µM) | 5.78 (≈ 15.2 µM) | 3.65 (≈ 9.6 µM) | 1.92 (≈ 5.04 µM) | 100 | 0 | > 11.4 | 25 |
| COc1ccccc1N1CCN(c2nc(Nc3ccc(C)cc3)c3nccnc3n2)CC1 | 3.44 (≈ 8.05 µM) | 2.66 (≈ 6.23 µM) | 4.1 (≈ 9.6 µM) | 4.5 (≈ 10.5 µM) | 100 | 0 | 4.15 (≈ 9.71 µM) | 25 |
| Cc1cc(=O)[nH]c(-n2nc(C)cc2NC(=O)/C=C/c2ccc3c(c2)OCO3)n1 | 0.801 (≈ 2.11 µM) | 4.74 (≈ 12.5 µM) | 3.56 (≈ 9.37 µM) | 3.73 (≈ 9.85 µM) | 0 | 0 | 3.6 (≈ 9.49 µM) | 0 |
| O=C1CC(CNS(=O)(=O)c2ccccc2F)CN1c1ccc(Cl)cc1 (centres undefined) | > 11.5 | > 11.5 | > 11.5 | > 11.5 | 100 | 0 | > 11.5 | 0 |
| O=C(Cc1csc(NS(=O)(=O)c2ccc(Cl)cc2)n1)Nc1ccc(F)c(F)c1 | > 13.3 | > 13.3 | > 13.3 | > 13.3 | 100 | 0 | > 13.3 | 0 |
| Cc1cccc(NC(=O)Cn2nc(C(C)C)c3cnn(-c4ccccc4C)c3c2=O)c1 | > 12.5 | > 12.5 | > 12.5 | > 12.5 | 100 | 0 | > 12.5 | 0 |
| CSc1nc(NC(C)C)c2cnn(CCNC(=O)C34CC5CC(CC(C5)C3)C4)c2n1 | 4.17 (≈ 9.73 µM) | > 12.9 | 4.07 (≈ 9.49 µM) | > 12.9 | 100 | 0 | > 12.9 | 0 |
| COc1ccc(CCNC(=O)NCC2CC(=O)N(c3ccc(Cl)cc3)C2)cc1 (centres undefined) | 6.28 (≈ 15.6 µM) | > 12.1 | > 12.1 | > 12.1 | 100 | 75 | > 12.1 | 0 |
| O=C(CC1CSc2nccc(=O)n21)Nc1cc(C(F)(F)F)cc(C(F)(F)F)c1 (centres undefined) | > 12.7 | > 12.7 | > 12.7 | > 12.7 | 100 | 0 | > 12.7 | 0 |
| COc1cc(CSc2nc(CC(=O)NCc3ccco3)cs2)cc(OC)c1 | 2.99 (≈ 7.4 µM) | > 12.1 | > 1.21 | 7.55 (≈ 18.7 µM) | 100 | 0 | > 12.1 | 0 |
| Cc1cc(=O)[nH]c(-n2nc(C)cc2NC(=O)c2c(F)cccc2Cl)n1 | 0.331 (≈ 0.915 µM) | 3.62 (≈ 10 µM) | 1.96 (≈ 5.43 µM) | 0.39 (≈ 1.08 µM) | 0 | 0 | 5.62 (≈ 15.5 µM) | 0 |
| O=C(Nc1nc2c(s1)CCCC2C(=O)NCCC1=CCCCC1)c1ccccc1 (centres undefined) | 3.45 (≈ 8.42 µM) | 2.13 (≈ 5.19 µM) | 2.56 (≈ 6.26 µM) | > 12.3 | 100 | 0 | > 12.3 | 0 |
| CSCc1csc(NC(=O)Cc2ccc(Cl)cc2)n1 | 2.47 (≈ 7.91 µM) | 5.98 (≈ 19.1 µM) | 3 (≈ 9.6 µM) | 3.7 (≈ 11.8 µM) | 100 | 75 | > 9.38 | 0 |
| Cc1cccc(NC(=O)Cn2cc(S(=O)(=O)c3ccc(F)cc3)c3ccccc32)n1 | 4.41 (≈ 10.4 µM) | > 12.7 | 4.11 (≈ 9.71 µM) | > 12.7 | 100 | 0 | > 12.7 | 0 |
| CCC(CO)Nc1nc(Nc2ccc(C)c(C)c2)c2nccnc2n1 (centres undefined) | > 10.2 | > 10.2 | 3.66 (≈ 10.8 µM) | > 10.2 | 100 | 0 | > 10.2 | 0 |
| Cc1ccc(N2CCn3c2nnc(C(=O)NCCC2=CCCCC2)c3=O)cc1 | > 11.4 | 0.152 (≈ 0.4 µM) | > 11.4 | > 11.4 | 0 | 0 | 3.69 (≈ 9.71 µM) | 0 |
| CN1CCCc2cc(C(CNC(=O)c3cccs3)N3CCCCC3)ccc21 (centres undefined) | 10.4 (≈ 27.2 µM) | > 11.5 | 3.68 (≈ 9.6 µM) | > 11.5 | 100 | 0 | > 11.5 | 0 |
| CC1CCN(C(C)CNC(=O)Nc2ccc(F)cc2)CC1 (centres undefined) | > 8.8 | 3.19 (≈ 10.9 µM) | 0.303 (≈ 1.03 µM) | > 8.8 | 0 | 0 | > 8.8 | 0 |
| CC(C)c1ccc(NC(=O)c2n[nH]c3ccccc23)cc1 | 2.58 (≈ 9.23 µM) | > 8.38 | 2.65 (≈ 9.49 µM) | > 8.38 | 100 | 0 | > 8.38 | 0 |
| CC(C)CCN1C(=O)CCc2cc(NC(=O)COc3ccc(Cl)cc3)ccc21 | 3.45 (≈ 8.61 µM) | 7.34 (≈ 18.3 µM) | 3.89 (≈ 9.71 µM) | > 12 | 100 | 0 | > 12 | 0 |
| CCc1ccc(S(=O)(=O)Nc2ccc3c(c2)NC(=O)C(C)(C)CO3)s1 | 3.45 (≈ 9.08 µM) | > 11.4 | 3.08 (≈ 8.08 µM) | > 11.4 | 100 | 60 | 3.69 (≈ 9.71 µM) | 0 |
| O=C(c1ccco1)N1CCN(c2ccc(-c3cccs3)nn2)CC1 | > 10.2 | 5.12 (≈ 15 µM) | > 10.2 | > 10.2 | 100 | 0 | > 10.2 | 0 |
| CC(C)CCN1C(=O)CCc2cc(NC(=O)c3cccc(Br)c3)ccc21 | 3.35 (≈ 8.08 µM) | > 12.5 | 3.5 (≈ 8.42 µM) | > 12.5 | 100 | 0 | > 12.5 | 0 |
